STEP block: STEP (human) phosphatase inhibition; 0.25% of 360,000 active; P54829; recombinant STEP, OMFP fluorogenic substrate, fluorescence; inhibition, % at 20 µM;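 active means inhibition at 20 µM, scaled per plate between control wells, above about 37%, limit read from the data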;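 further: 0% = DMSO with enzyme and substrate and 100% = substrate only without enzyme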
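System: isolated STEP enzyme; schedule: 20 min enzyme reaction at room temperature, protected from light; medium: Bis-Tris buffer pH 6.0, 2.5 mM DTT, 0.005% Tween 20; signal: fluorescence, 480/540 nm; dosing: single compound dose of 20 µM, 1% DMSO final; also added: OMFP substrate, 25 µM final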
SUMO1-SIM PPI: SUMO1-SIM interaction modulation; SUMO1 binding to a labelled peptide, TR-FRET, 1 h; inhibition, % at 20 µM; AID 602429; 0.33% of 360,000 active; in the data active means inhibition above about 37%
Target sequence (P63165 whole entry, looked up): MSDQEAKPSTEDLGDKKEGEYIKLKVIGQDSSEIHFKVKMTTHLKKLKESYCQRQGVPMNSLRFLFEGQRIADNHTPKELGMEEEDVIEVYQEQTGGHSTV
LMPTP block: LMPTP (human) inhibition. P24666. inhibition, % at 20 µM. AID 651560. recombinant LMPTP-A, OMFP fluorogenic substrate, fluorescence intensity. 0.22% of 360,000 active;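 active means compounds that cut the enzyme signal by at least half of the control window in the single-dose screen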;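 further: plate controls were DMSO wells with enzyme plus substrate for no effect and substrate without enzyme for full effect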
Target sequence (P24666 whole entry, looked up): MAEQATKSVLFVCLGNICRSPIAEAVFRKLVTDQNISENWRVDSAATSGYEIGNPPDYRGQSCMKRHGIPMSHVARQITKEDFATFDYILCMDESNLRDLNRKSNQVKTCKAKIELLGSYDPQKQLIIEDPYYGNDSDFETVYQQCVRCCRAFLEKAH
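Assay system: LMPTP-A, protein tyrosine phosphatase of low molecular weight / Medium: pH 6.0 Bis-Tris buffer with DTT and Triton X-100 / Schedule: 50 min enzyme reaction at room temperature, protected from light / Measured by: endpoint fluorescence intensity from OMFP dephosphorylation / Read-out basis: % inhibition relative to no-enzyme and uninhibited control wells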
FAS TE block: blocks the thioesterase domain of human fatty acid synthase. P49327. recombinant FAS-TE, OMFH fluorogenic substrate, fluorescence endpoint. inhibition, % at 15 µM. 0.67% of 360,000 active. AID 602261;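 active means compounds whose normalised, plate-corrected inhibition of enzyme fluorescence in the single-dose primary screen is 50% or more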;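 further: 0% = DMSO with enzyme and 100% = substrate without enzyme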
Scp1 inh: Scp-1 (human) phosphatase inhibition | Q9GZU7 | Recombinant Scp1, phosphopeptide, malachite green phosphate absorbance | inhibition, % at 20 µM | 0.88% of 340,000 active;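 active means inhibition above about 50% at 20 µM, limit read from the data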;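 further: plate controls were DMSO wells with enzyme for no effect and wells lacking enzyme for full effect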
Target sequence (Q9GZU7 76-261 limits assumed): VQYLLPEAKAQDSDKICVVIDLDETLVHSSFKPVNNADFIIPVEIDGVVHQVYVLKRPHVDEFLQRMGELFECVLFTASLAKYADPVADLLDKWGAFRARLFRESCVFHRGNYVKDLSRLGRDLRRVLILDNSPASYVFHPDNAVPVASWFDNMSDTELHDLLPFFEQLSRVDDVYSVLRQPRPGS
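Test system: SCP-1 catalytic domain; Buffer or medium: Acidic Tris acetate buffer with magnesium and detergent; Also added: Phosphorylated 17-residue peptide substrate; Compound: single 20 µM dose, 1% DMSO; Schedule: enzyme reaction 45 min at room temperature, colour 5 min, stabilisation 30 min; Signal: Phosphate-binding colour reagent, absorbance read at 630 nm.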
The depositor's hits bear a star; x = not tested or not shown. Only some compounds are listed: those with a hit (about 1.9% of all), similar ones and a draw of the others.

SMILES	STEP block	SUMO1-SIM PPI	LMPTP block	FAS TE block	Scp1 inh
CN(CC(=O)Nc1cccc(S(=O)(=O)N(C)C)c1)Cc1ccccc1	-3	2	-1	1	-10
N=C(N)c1ccc(/C=C/c2ccc(C(=N)N)cc2O)cc1	0	78*	65*	-10	-5
CCc1c(C)nc2c(C#N)c(C)[nH]n2c1=O	-2	54*	0	-19	-3
C=CC(=O)NC(NC(=O)C=C)c1ccccc1F	1	2	0	-2	-9
CCOC(=O)c1cnc2nc(Cc3ccccc3)[nH]n2c1=O	-7	2	-1	-5	-10
O=C1C(=C(I)I)c2ccccc2-c2ccccc21	11	36*	37	10	44
CCCCCC(=O)NC(NC(=S)NC1CCS(=O)(=O)C1)C(Cl)(Cl)Cl (configuration not stated)	-1	59*	-1	-4	-4
Cc1n[nH]c(=O)c2c(NC(=O)CSc3ccc(Br)cc3)oc(C)c12	-1	-29	-5	-1	2
O=c1[nH]c(=S)[nH]c2c1C(c1ccc(Br)cc1)c1c([nH]c(=S)[nH]c1=O)O2	92*	115*	68*	0	97*
COc1ccccc1NS(=O)(=O)c1cc(NC(=O)c2cc(F)c(F)c(F)c2F)ccc1N1CCOCC1	-2	20	3	39	-21
c1ccc2c(NCCc3c[nH]c4ccccc34)c3ccccc3nc2c1	3	-44	57*	-3	-8
CCOC(=O)N/N=C/c1cc(OC)c(O)c(OC)c1	-2	-3	-1	-10	1
Cc1ccc(CN2C(=O)N/C(=C\c3ccc(-c4ccc(C(=O)O)cc4C)o3)C2=O)cc1	10	21	4	-35	71*
C/C=C(/C)C(=O)Nc1cccc(C2=NOC3(C2)C[C@H](C(N)=O)N(C(=O)c2ccc(Cl)cc2)C3)c1 (some centres not stated)	-1	4	2	-2	-6
Cc1ccc(CSC2=Nc3ccccc3C3=NC(CCC(=O)NCc4ccco4)C(=O)N23)cc1 (configuration not stated)	-2	3	1	7	-7
Cn1c(O)c(C2=c3ccccc3=NC2=O)[nH]c1=S	5	-13	5	-7	-5
Cc1nc(/N=C(\N)NC(=O)c2ccccc2)nc2ccccc12	-1	2	1	2	6
O=C(NCCCNC(=O)c1cnccn1)c1ccc(Cl)cc1	-1	6	-2	-6	-6
Nc1nnc(SCCCC(=O)c2ccc(F)cc2)s1	-2	-2	0	-9	-1
Cc1ccc(-n2c(SCC(=O)O)nc3sc4c(c3c2=O)CCCC4)cc1	0	5	0	0	-4
CCOC(=O)c1ccc(N2CC(O)=C(c3nc4ccccc4c(=O)[nH]3)C2=N)cc1	-1	50*	-1	-2	9
Cc1ccc(-n2sc3ccccc3c2=O)cc1	-3	2	0	-14	64*
O=C1CC(=O)Nc2cc(S(=O)(=O)Nc3ccc(Cl)c(C(F)(F)F)c3)ccc2N1	5	2	2	2	-8
CCCCn1c(=O)c2c(nc3n2CCCN3Cc2ccccc2)n(C)c1=O	3	6	1	7	-6
CCn1c(SC(C)C(=O)O)nc2sc3c(c2c1=O)CCC3 (configuration not stated)	10	13	15	2	78*
SMILES	STEP block	SUMO1-SIM PPI	LMPTP block	FAS TE block	Scp1 inh
CCOC(=O)CCC(NC(=O)c1cncc(O)c1)C(=O)OCC (configuration not stated)	1	0	-2	-9	3
Cc1cc(C)n2c(NCc3ccccc3)c(-c3cc4ccccc4o3)nc2n1	x	-25	0	-3	x
CCNC(=O)COC(=O)c1cc(-c2ccco2)nc2ccccc12	0	-2	5	-1	70*
Cc1cc(O)c2c(c1O)C(=O)[C@]13C(=C2O)C(=O)[C@@H]2[C@@H](O)[C@H]1[C@@H]1[C@H](O)[C@H]3C(=O)C3=C(O)c4c(O)cc(C)c(O)c4C(=O)[C@]312	43*	103*	88*	10	58*
Cc1ccnc(NC(=O)Cn2c(=O)oc3ccccc32)c1	-2	1	0	-3	4
CCOc1ccc(C(=O)NCC(=O)NC(C)c2ccc(-n3ccnc3)cc2)cc1OCC (configuration not stated)	-2	45*	-1	-5	-2
CCOCCCn1c(=NC(C)=O)c(C#N)cc2c(=O)n3ccccc3nc21	4	-19	3	6	2
CC(C)[C@H](CO)Nc1nc(Nc2ccc(Cl)c(C(=O)O)c2)c2ncn(C(C)C)c2n1	-2	69*	1	-6	4
CCN(c1ccc(C)c(C)c1)S(=O)(=O)c1ccc2c(c1)CCN2C(=O)CCC(=O)O	2	47*	0	-9	-7
CC1(C(=O)NS(=O)(=O)c2cccc(C#N)c2)CCN1C(=O)CC1CCCCC1 (configuration not stated)	0	1	-3	-5	x
Cc1ccc(S(=O)(=O)N2[C@@H](c3ccc(Br)cc3)C(C(=O)O)=CC[C@H]2c2ccc(Cl)c(Cl)c2)cc1	1	40*	2	50	-14
O=C(CCl)Nc1c2c(nn1-c1ccccc1)CSC2	-1	6	-1	0	-2
CCOC1=C2[C@@H](CN(S(=O)(=O)c3ccccc3)[C@H]2c2ccccc2)[C@H]2C(=O)N(c3ccccc3)C(=O)[C@H]2C1	0	0	1	22	x
CN(C)c1ccc(C(=O)C=Cc2ccc([N+](=O)[O-])cc2)cc1	12	-14	55*	-4	x
Cc1cc(C(=O)NC2CCCc3c2cnn3-c2ccc(C)c(C)c2)n(C)n1 (configuration not stated)	0	-2	1	-1	79*
Cc1nc(C(F)(F)F)ccc1C(=O)N1CCCCCC1(C)C(=O)NCC(C)C (configuration not stated)	-1	-1	-1	-6	x
CC(=S)/C=C1\Sc2ccccc2N1C	0	-15	1	-12	3
COc1ccc(C(=O)N/C(=C/c2cccs2)C(=O)N2CCN(C)CC2)cc1	-1	-5	-3	-3	x
CCN(Cc1ccccc1)C(=O)C1CCN(Cc2ccc(SC)cc2)CC1	0	42*	-1	6	-5
N#Cc1cn(-c2ccccc2)nc1-c1ccccc1	-1	45*	1	8	20
CCN1/C(=C/c2ccc3cc(C)ccc3[n+]2CC)Sc2cc(C)c(C)cc21	0	-55	65*	-39	19
CCC(Sc1nc2ncccc2[nH]1)C(=O)N1CCOCC1 (configuration not stated)	1	2	-2	-9	-7
